Source: ChEMBL document CHEMBL1142140, “Activity of ribavirin against Hantaan virus correlates with production of ribavirin-5'-triphosphate, not with inhibition of IMP dehydrogenase” (2007)
The source made the active and inactive calls. No cut-off for these calls is given here.

Tests used:
[1] = tested on: Vero; assay: Increase in GTP level in Vero E6 cells at 35 uM after 24 hr relative to control; assay type: functional, Chlorocebus sabaeus
Procedure, shortened: (§1)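 Confluent 3-day-old Vero E6 cells incubated at 37°C with drug: 10 μg/ml RBV or 2.5 μg/ml MPA over a 0–72 h time course; RBV for 4 h; 10 μg/ml guanosine for 24 h. Ice-cold 0.5 M perchloric acid extracts neutralized with KOH, then SAX HPLC with an NH4H2PO4 gradient from pH 2.8 to 3.7. GTP and ATP read at 260 nm; mean of three measurements.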

[2] = tested on: Vero; assay: Inhibition of 1 ug/ml RBV-induced depression in intracellular GTP level in Vero E6 cells at 35 uM after 24 h; assay type: functional, cell-based; details: Chlorocebus sabaeus
[3] = tested on: Vero; assay: Effect on metabolism of 10 ug/ml RBV in Vero E6 cells assessed as RBV-MP concentration at 10 ug/ml after 24 h; assay type: functional, Chlorocebus sabaeus
Procedure, shortened: (§2)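 Vero E6 cells were given [3H]RBV for 24 h at 37°C, alone or with added MPA (experiment 1) or guanosine (experiment 2). Perchloric acid extracts were resolved on SAX HPLC, and RBV-MP and RBV-TP were quantified by counting 1-min fractions. Values are the mean ± SD of three measurements, and the experiment was repeated twice.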

[4] = tested on: Vero; assay: Effect on metabolism of 10 ug/ml RBV in Vero E6 cells assessed as RBV-TP concentration at 10 ug/ml after 24 h; assay type: functional, Chlorocebus sabaeus; procedure, shortened: as §2
[5] = tested on: Vero; assay: Effect on metabolism of 40 ug/ml RBV in Vero E6 cells assessed as RBV-MP concentration at 10 ug/ml after 24 h; assay type: functional, Chlorocebus sabaeus; procedure, shortened: as §2
[6] = tested on: Vero; assay: Effect on metabolism of 40 ug/ml RBV in Vero E6 cells assessed as RBV-TP concentration at 10 ug/ml after 24 h; assay type: functional, Chlorocebus sabaeus; procedure, shortened: as §2
[7] = tested on: Vero; assay: Inhibition of 40 ug/ml RBV-induced depression in intracellular GTP level in Vero E6 cells at 35 uM after 24 h; assay type: functional, cell-based; details: Chlorocebus sabaeus
Procedure, shortened: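 Vero E6 cells were treated for 24 h with 40 μg/ml RBV, with or without 10 μg/ml guanosine. Acid-soluble (perchloric acid) extracts were run on SAX HPLC, and GTP and ATP were quantified by UV at 260 nm. Values are the mean of three measurements.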

[8] = tested on: Vero; assay: Inhibition of MPA effect on viral RNA in HTNV 76-118-infected Vero E6 cells at 35 uM; assay type: functional, cell-based; details: Hantaan virus
[9] = tested on: Vero; assay: Effect on metabolism of 10 ug/ml RBV in Vero E6 cells assessed as RBV-TP concentration at 1 ug/ml after 24 h; assay type: functional, Chlorocebus sabaeus; procedure, shortened: as §2
[10] = tested on: Vero; assay: Effect on metabolism of 10 ug/ml RBV in Vero E6 cells assessed as RBV-TP concentration at 2 ug/ml after 24 h; assay type: functional, Chlorocebus sabaeus; procedure, shortened: as §2
[11] = tested on: Vero; assay: Effect on metabolism of 40 ug/ml RBV in Vero E6 cells assessed as RBV-TP concentration at 1 ug/ml after 24 h; assay type: functional, Chlorocebus sabaeus; procedure, shortened: as §2
[12] = tested on: Vero; assay: Decrease in GTP level in Vero E6 cells at 40 ug/ml after 24 h; assay type: functional, Chlorocebus sabaeus; set-up: scale not given: the % may be the effect or the level left
[13] = tested on: Vero; assay: Effect on metabolism of 10 ug/ml RBV in Vero E6 cells assessed as RBV-TP concentration at 5 ug/ml after 24 h; assay type: functional, Chlorocebus sabaeus; procedure, shortened: as §2
[14] = tested on: Vero; assay: Decrease in GTP level in Vero E6 cells at 2.5 ug/ml; assay type: functional, Chlorocebus sabaeus; set-up: scale not given: the % may be the effect or the level left; procedure, shortened: as §1
[15] = tested on: Vero; assay: Effect on metabolism of 40 ug/ml RBV in Vero E6 cells assessed as RBV-MP concentration at 2 ug/ml after 24 h; assay type: functional, Chlorocebus sabaeus; procedure, shortened: as §2
[16] = tested on: Vero; assay: Effect on metabolism of 10 ug/ml RBV in Vero E6 cells assessed as RBV-MP concentration at 1 ug/ml after 24 h; assay type: functional, Chlorocebus sabaeus; procedure, shortened: as §2
[17] = tested on: Vero; assay: Effect on metabolism of 10 ug/ml RBV in Vero E6 cells assessed as RBV-MP concentration at 5 ug/ml after 24 h; assay type: functional, Chlorocebus sabaeus; procedure, shortened: as §2
[18] = tested on: Vero; assay: Effect on metabolism of 40 ug/ml RBV in Vero E6 cells assessed as RBV-MP concentration at 5 ug/ml after 24 h; assay type: functional, Chlorocebus sabaeus; procedure, shortened: as §2
[19] = tested on: Vero; assay: Effect on metabolism of 40 ug/ml RBV in Vero E6 cells assessed as RBV-TP concentration at 5 ug/ml after 24 h; assay type: functional, Chlorocebus sabaeus; procedure, shortened: as §2
[20] = tested on: Vero; assay: Effect on metabolism of 40 ug/ml RBV in Vero E6 cells assessed as RBV-TP concentration at 2 ug/ml after 24 h; assay type: functional, Chlorocebus sabaeus; procedure, shortened: as §2
[21] = tested on: Vero; assay: Effect on metabolism of 40 ug/ml RBV in Vero E6 cells assessed as RBV-MP concentration at 1 ug/ml after 24 h; assay type: functional, Chlorocebus sabaeus; procedure, shortened: as §2
[22] = tested on: Vero; assay: Effect on metabolism of 10 ug/ml RBV in Vero E6 cells assessed as RBV-MP concentration at 2 ug/ml after 24 h; assay type: functional, Chlorocebus sabaeus; procedure, shortened: as §2
[23] = Inhibition of viral RNA levels in HTNV76-118-infected Vero E6 cells at 10 ug/ml; assay type: functional, Hantaan virus; details: Orthohantavirus hantanense, 76-118, Vero
[24] = tested on: Vero; assay: RBV metabolism in Vero E6 cells assessed as RBV-TP concentration at 40 ug/ml after 24 h; assay type: functional, Chlorocebus sabaeus; procedure, shortened: as §2
[25] = tested on: Vero; assay: RBV metabolism in Vero E6 cells assessed as RBV-MP concentration at 10 ug/ml after 24 h; assay type: functional, Chlorocebus sabaeus; procedure, shortened: as §2
[26] = tested on: Vero; assay: RBV metabolism in Vero E6 cells assessed as RBV-TP concentration at 10 ug/ml after 24 h; assay type: functional, Chlorocebus sabaeus; procedure, shortened: as §2
[27] = Inhibition of viral RNA levels in HTNV76-118-infected Vero E6 cells at 0.5 ug/ml; assay type: functional, Hantaan virus; details: Orthohantavirus hantanense, 76-118, Vero
[28] = tested on: Vero; assay: Decrease in GTP level in Vero E6 cells at 40 ug/ml after 4 h; assay type: functional, cell-based; details: Chlorocebus sabaeus; procedure, shortened: as §1
[29] = tested on: Vero; assay: RBV metabolism in Vero E6 cells assessed as RBV-MP concentration at 40 ug/ml after 24 h; assay type: functional, Chlorocebus sabaeus; procedure, shortened: as §2
[30] = tested on: Vero; assay: Decrease in GTP level in Vero E6 cells at 10 ug/ml; assay type: functional, Chlorocebus sabaeus; set-up: scale not given: the % may be the effect or the level left; procedure, shortened: as §1
[31] = Inhibition of viral RNA levels in HTNV 76-118-infected Vero E6 cells at 40 ug/ml after 3 days; assay type: functional, Hantaan virus; details: Orthohantavirus hantanense, 76-118, Vero, 72 h

With Nc1nc2c(ncn2[C@@H]2O[C@H](CO)[C@@H](O)[C@H]2O)c(=O)[nH]1 [GUANOSINE] the Activity [1] was 145%, the Activity [2] was “Active” and the Activity [3] was 1.9 pmol. For the same molecule, the Activity [4] was 14 pmol, the Activity [5] was 8.6 pmol and the Activity [6] was 65 pmol. The Activity [7] was “Active” and the Activity [8] was “Active”.
With COc1c(C)c2c(c(O)c1C/C=C(\C)CCC(=O)O)C(=O)OC2 [MYCOPHENOLIC ACID] the Activity [9] was 7.8 pmol, the Activity [10] was 6.8 pmol and the Activity [11] was 26 pmol. It also gave an Activity [12] of 80%, an Activity [13] of 7 pmol and an Activity [14] of 90%. The Activity [15] was 3.8 pmol, the Activity [16] was 1.3 pmol and the Activity [17] was 1.2 pmol. It also gave an Activity [18] of 3.9 pmol, an Activity [19] of 26 pmol and an Activity [20] of 27 pmol. For the same molecule, the Activity [21] was 4.2 pmol, the Activity [22] was 1.3 pmol and the inhibition at 10 µg/mL [23] was -70%.
For NC(=O)c1ncn([C@@H]2O[C@H](CO)[C@@H](O)[C@H]2O)n1 [RIBAVIRIN], the Activity [24] was 22 pmol, the Activity [12] was 50% and the Activity [25] was 1.1 pmol. For the same molecule, the Activity [26] was 6.5 pmol, the inhibition at 0.5 µg/mL [27] was -80% and the Activity [28] was “Active”. The Activity [29] was 3.2 pmol, the Activity [30] was 40% and the inhibition at 40 µg/mL [31] was 99.9%.
